Experimental findings from ChEMBL document CHEMBL1138854, “Synthesis and antitumor activity of guanylhydrazones from 6-(2,4-dichloro-5-nitrophenyl)imidazo[2,1-b]thiazoles and 6-pyridylimidazo[2,1-b]thiazoles(1)” (2006) are described below.

Test [1] deals with HL-60. The test can be described thus: Induction of cell death in HL60 cells at 50 uM within 3 hrs relative to control. Format: functional, Homo sapiens. An outline of the steps:
(§1)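 Compound was dissolved in DMSO and diluted into complete medium; controls received matching DMSO. Cell death was scored by propidium iodide flow cytometry and by trypan blue exclusion. One experiment is shown, repeated three times.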

Test [2] deals with HL-60. Nature of the test: Induction of cell death in HL60 cells at 50 uM after 24 hrs relative to control. Format: functional, Homo sapiens. An outline of the steps: as §1
Test [3] has as its system HL-60. The test can be described thus: Cell cycle arrest in HL60 cells by accumulation in G2/M phase. Format: functional, cell-based. The settings on record: Homo sapiens. An outline of the steps: (§2)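 HL60 cells (RPMI 1640, 10% FCS, 2 mM glutamine, 37 °C, 5% CO2) exposed to graded concentrations for 24 h; compound in DMSO diluted in complete medium, DMSO vehicle controls. Nuclei isolated, kept at 4 °C in dark, stained with 50 µg/mL propidium iodide just before flow cytometry; DNA profiles give G0/G1, S, G2/M fractions. Mean ± SEM of three determinations.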

Test [4] has as its system HL-60. The test can be described thus: Reduction in G0/G1 phase of cell cycle arrest in HL60 cells. Format: functional, cell-based. The note with it: Homo sapiens. An outline of the steps: as §2
Test [5] concerns HL-60. The test can be described thus: Reduction in S phase of cell cycle arrest in HL60 cells. Format: functional, cell-based. The settings on record: Homo sapiens. An outline of the steps:
as §2

Test [6] concerns HL-60. Nature of the test: Increase in p21 level in HL60 cells at 25 uM after 24 hrs. Format: functional, cell-based. The settings on record: Homo sapiens. An outline of the steps:
(§3)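 HL60 cells held 24 h with or without 25 µM compound (DMSO vehicle); cellular proteins extracted and p21 and p27 detected by Western blotting with specific antibodies. Repeated at least twice.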

Test [7] concerns HL-60. Nature of the test: Increase in p27 level in HL60 cells at 25 uM after 24 hrs. The note with it: Homo sapiens. Format: functional, cell-based. An outline of the steps: as §3
A short description of test [8]: Antitumor activity against leukemia cell lines of the NCI60 panel. Format: functional. The settings on record: Homo sapiens; for TGI: read-out: pTGI (converted). An outline of the steps:
(§4)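 Run by NCI in the 60-cell-line panel (details in Supporting Information). Highest concentration 10^-4 M unless noted (one case 10-2.6 M). Values expressed as -log molar concentration giving 50% growth inhibition (pGI50), total cytostasis (pTGI) or 50% cell kill (pLC50); only values >4.00 reported; mean graph midpoint is the calculated panel mean.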

The subject of the next test is NSCLC. Nature of the test: Antitumor activity against NSCLC cell lines of the NCI60 panel. Format: functional. The note with it: Homo sapiens; for TGI: read-out: pTGI (converted). An outline of the steps:
as §4

The nature of test [9]: Antitumor activity against colon cell lines of the NCI60 panel. The note with it: Homo sapiens; for TGI: read-out: pTGI (converted). Format: functional. An outline of the steps:
as §4

Test [10] is described as follows: Antitumor activity against CNS cell lines of the NCI60 panel. Format: functional. The settings on record: Homo sapiens; for TGI: read-out: pTGI (converted). An outline of the steps: as §4
Test [11] in a line: Antitumor activity against melanoma cell lines of the NCI60 panel. Format: functional. The note with it: Homo sapiens; for TGI: read-out: pTGI (converted). An outline of the steps:
as §4

The nature of test [12]: Antitumor activity against ovarian cell lines of the NCI60 panel. Format: functional. The settings on record: Homo sapiens; for TGI: read-out: pTGI (converted). An outline of the steps: as §4
A short description of test [13]: Antitumor activity against renal cell lines of the NCI60 panel. Format: functional, Homo sapiens. The settings on record: Homo sapiens, renal; for TGI: read-out: pTGI (converted). An outline of the steps:
as §4

Test [14] is described as follows: Antitumor activity against prostate cell lines of the NCI60 panel. Format: functional. The note with it: Homo sapiens; for TGI: read-out: pTGI (converted). An outline of the steps: as §4
Test [15] can be described thus: Antitumor activity against breast cell lines of the NCI60 panel. Format: functional. The settings on record: Homo sapiens; for TGI: read-out: pTGI (converted). An outline of the steps:
as §4

The subject of test [16] is HL-60. The test can be described thus: Induction of cell death in HL60 cells at 25 uM after 48 hrs relative to control. Format: functional, Homo sapiens. An outline of the steps: as §1
Test [17] deals with HL-60. The test can be described thus: Reduction in cell proliferation of HL60 cells at 25 uM after 48 hrs relative to control. Format: functional, Homo sapiens. On the set-up: scale not given: the % may be the effect or the level left. An outline of the steps:
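HL60 cells in complete RPMI medium incubated with compound (DMSO-diluted; vehicle controls); total cell number counted by flow cytometry relative to control. One experiment shown, repeated three times.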

The subject of test [18] is HL-60. The test can be described thus: Cell cycle arrest in HL60 cells by accumulation in G2/M phase at 25 uM after 24 hrs.
The target in test [19] is T1, S-adenosylmethionine decarboxylase proenzyme (Homo sapiens) (UniProt P17707).
T1 sequence (whole entry): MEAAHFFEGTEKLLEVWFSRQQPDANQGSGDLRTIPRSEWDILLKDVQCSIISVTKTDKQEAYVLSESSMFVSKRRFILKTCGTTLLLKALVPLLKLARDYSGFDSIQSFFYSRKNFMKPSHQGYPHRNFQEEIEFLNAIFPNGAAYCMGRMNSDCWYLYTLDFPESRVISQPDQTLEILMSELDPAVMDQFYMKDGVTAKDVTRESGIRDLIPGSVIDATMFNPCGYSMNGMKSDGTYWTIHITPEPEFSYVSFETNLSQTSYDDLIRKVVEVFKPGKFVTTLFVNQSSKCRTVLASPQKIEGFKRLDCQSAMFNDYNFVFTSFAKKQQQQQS
The test can be described thus: Inhibition of SAMDC in HL60 cells by release of radioactive CO2 from [14C-carboxyl]S-adenosylmethionine. The note with it: HL-60.

Test [20] deals with HL-60. Nature of the test: Mitochondrial potential in HL60 cells assessed as decrease in mitochondrial membrane potential by DiOC6 staining at 25 uM after 24 hrs. On the set-up: scale not given: the % may be the effect or the level left.
The test system of test [21] is HL-60. The test can be described thus: Mitochondrial potential in HL60 cells assessed as decrease in ATP level at 0.5 uM. Format: functional, cell-based. The note with it: Homo sapiens.

Each structure is given as a SMILES string. Activity calls are given as the source filed them. The calls are words filed in the database; no cut-off is given here.

For `Cc1sc2nc(-c3ccccn3)c(/C=N/NC(=N)N)n2c1C`, the Activity was 45% in the test with HL-60 [1]; 100% in the test with HL-60 [2]; “Dose-dependent effect” in the test on HL-60 [3]; 25% in the test with HL-60 [16]; above 80% with HL-60 [17]; 52% with HL-60 [18]. For the same compound, in the test with HL-60 [20], the Activity is on record as 50%. The outcome with HL-60 [4], in the test on HL-60 [5], in the test with HL-60 [6] and in the test on HL-60 [7] was Active. Further, the GI50 in [8] was 52.5 µM; in the test on NSCLC it was 18.2 µM; in test [9] it was 18.2 µM; in test [10] it was 20.9 µM; in [11], 17 µM; in test [12], 18.6 µM. For the same compound, the values for the GI50 in test [13], in test [14] and in [15] were 6.61 µM, 22.4 µM and 22.9 µM, respectively. Besides, the TGI is 83.2 µM in test [8]; 37.2 µM with NSCLC; 40.7 µM in test [9]; 41.7 µM in [10]; 33.1 µM in test [11]; 37.2 µM in test [12]. Further, the TGI in [13] was 31.6 µM; in test [14], 57.5 µM; in test [15] it was 41.7 µM. Also, the outcome in [19] was inactive.
Turning to `CCCc1cn2c(/C=N/NC(=N)N)c(-c3cc([N+](=O)[O-])c(Cl)cc3Cl)nc2s1`, the result (in the test on HL-60 [21]; in test [19]) was inactive. In addition, the 50% growth inhibitory concentration (GI50) in test [8] was 0.724 µM; in the test with NSCLC, 1.74 µM; in test [9], 1.48 µM; in [10], 1.66 µM; in test [11] it was 1.66 µM; in test [12], 1.62 µM. The GI50 is 1.66 µM in test [13], 1.74 µM in [14] and 1.74 µM in test [15]. For the same compound, the TGI in test [8] is 1.95 µM; in the test with NSCLC it was 3.24 µM; in test [9], 2.75 µM; in [10] it was 3.09 µM; in test [11] it was 3.09 µM; in test [12], 3.02 µM. For the same compound, the TGI in test [13] is 3.09 µM; in [14], 3.39 µM; in [15], 3.47 µM.
Regarding `N=C(N)N/N=C/c1c(-c2ccncc2)nc2sc(Cl)cn12`, the result (with HL-60 [21]; in [19]) was inactive. For the same compound, the concentration for 50% growth inhibition (GI50) is 3.8 µM in test [8]; 6.76 µM with NSCLC; 8.13 µM in [9]; 7.76 µM in test [10]; 5.89 µM in test [11]; 10.2 µM in test [12]. Moreover, the values for the GI50 in [13], in test [14] and in [15] were 6.61 µM, 17.4 µM and 13.2 µM, respectively. For the same compound, the TGI is 11.7 µM in [8]; 17 µM with NSCLC; 27.5 µM in test [9]; 20 µM in test [10]; 13.8 µM in test [11]; 20.9 µM in test [12]. The TGI is 33.1 µM in [14] and 40.7 µM in test [15].
`Cc1cn2c(/C=N/NC(=N)N)c(-c3cccnc3)nc2s1`: the concentration for 50% growth inhibition (GI50) was 4.79 µM in test [8]; 13.8 µM in the test on NSCLC; 5.62 µM in [9]; 12 µM in test [10]; 10.2 µM in test [11]; 15.8 µM in [12]. Further, the concentration for 50% growth inhibition (GI50) in test [13] is 9.55 µM; in test [14] it was 6.92 µM; in test [15], 7.08 µM. The TGI in test [8] was 51.3 µM; with NSCLC, 36.3 µM; in test [9] it was 20.9 µM; in test [10], 28.2 µM; in test [11], 25.7 µM; in test [12] it was 36.3 µM. Besides, the results for the TGI in test [14] and in test [15] were 24.5 µM and 22.4 µM, respectively.
Regarding `Cc1sc2nc(-c3cc([N+](=O)[O-])c(Cl)cc3Cl)c(/C=N/NC(=N)N)n2c1C`, the GI50 in test [8] was 2.09 µM; with NSCLC, 11 µM; in [9] it was 4.27 µM; in test [10], 11.2 µM; in [11], 5.01 µM; in [12], 5.25 µM. In addition, the concentration for 50% growth inhibition (GI50) was 8.71 µM in test [13], 9.12 µM in test [14] and 7.24 µM in [15]. Further, the TGI is 22.4 µM in [8]; 47.9 µM in the test on NSCLC; 29.5 µM in test [9]; 67.6 µM in [10]; 16.2 µM in [11]; 24 µM in test [12]. Also, the TGI was 38 µM in test [14] and 35.5 µM in test [15].
